Compound activity deposited in PubChem BioAssay by several laboratories.
Rows were chosen to be rich in hits. Some 1.3% of all compounds tested hit in one or more screens of this group.
TMEM16A act: activates or potentiates the mouse TMEM16A chloride channel | Q8BHY3 | HEK293 TMEM16A/YFP-H148Q/I152L, iodide quench fluorescence; stronger effect = lower value | B-score at 10 µM | actives 0.3% (n = 340,000);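 active = fluorescence-ratio B-score plate-corrected deviation score at least 3 library SD below zero, with starting fluorescence score within 5 deviations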;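 note: channel opened by trigger with iodide after compound preincubation; score built on the fluorescence ratio of max minus min over baseline; more negative score means more quench and so TMEM16A activation or potentiation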
MT1-MMP act inh: inhibitors of human MT1-MMP activation; actives 0.061% (n = 360,000); HT1080 RFP-PRO-GFP cells, GFP/RFP ratio fluorescence, overnight; percent of plate control window, DMSO zero; GFP/RFP ratio change, % at 20 µM; AID 651647;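 active = GFP/RFP ratio change of at least 30% with cell ATP level not reduced by more than half and red fluorescence within 50% of control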
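system = RFP-PRO-GFP reporter HT1080 cells | dosing = 20 µM single dose, 1% DMSO | timing = overnight cell settling, then overnight compound exposure, 37 °C, 5% CO2 | read-out basis = GFP/RFP fluorescence ratio | controls = DMSO and RFP-L50D-GFP cell wells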
TMEM16A inh: blocks the mouse calcium-activated chloride channel TMEM16A | Q8BHY3 | HEK293 TMEM16A/YFP iodide influx fluorescence, ionomycin | normalized B-score (activity score, 25-100; higher = stronger inhibition) at 10 µM | actives 1.2% (n = 310,000);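 active = ratio plate-corrected score three or more library SD toward inhibition, starting fluorescence score within five deviations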;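 note: score derived from kinetic fluorescence span divided by baseline fluorescence per well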
DAGLB inh: blocks human DAGLB lipase activity. actives 0.059% (n = 340,000). inhibition, % at 5.17 µM. HEK293T DAGLB membrane lysate, EnzChek fluorogenic substrate; in the data active = inhibition above about 34%;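 note: 0% = enzyme with vehicle and 100% = wells lacking enzyme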
Target sequence (Q8NCG7 whole entry, looked up): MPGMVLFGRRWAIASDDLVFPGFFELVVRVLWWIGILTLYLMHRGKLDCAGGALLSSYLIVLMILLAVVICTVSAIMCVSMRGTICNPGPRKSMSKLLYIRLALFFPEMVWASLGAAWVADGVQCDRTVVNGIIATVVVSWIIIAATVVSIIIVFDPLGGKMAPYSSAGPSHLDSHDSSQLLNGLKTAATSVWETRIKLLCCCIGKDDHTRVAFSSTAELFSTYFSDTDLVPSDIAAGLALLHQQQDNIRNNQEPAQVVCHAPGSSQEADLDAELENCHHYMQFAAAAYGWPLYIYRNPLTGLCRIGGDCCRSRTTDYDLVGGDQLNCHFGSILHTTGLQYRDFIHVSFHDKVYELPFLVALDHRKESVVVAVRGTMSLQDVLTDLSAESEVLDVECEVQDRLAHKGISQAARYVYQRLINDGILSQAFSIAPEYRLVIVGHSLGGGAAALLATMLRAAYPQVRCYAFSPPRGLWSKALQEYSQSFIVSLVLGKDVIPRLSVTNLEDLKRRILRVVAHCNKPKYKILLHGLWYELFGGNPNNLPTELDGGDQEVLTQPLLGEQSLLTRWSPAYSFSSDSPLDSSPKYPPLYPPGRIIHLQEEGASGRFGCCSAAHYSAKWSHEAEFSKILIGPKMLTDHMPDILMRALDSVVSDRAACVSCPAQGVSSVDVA
TMEM16A reconf: reconfirmed blocker of mouse TMEM16A calcium-activated chloride channel; HEK293 TMEM16A/YFP-H148Q, iodide quench fluorescence; ionomycin added to raise cell calcium; inhibition, % at 10 µM; shares compounds with TMEM16A inh; actives 39% (n = 2,300);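 active = mean duplicate percent inhibition, scaled so buffer wells are 0 and the reference blocker 100, over three buffer SD above buffer mean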
TMEM16A Ca cntr: alters calcium mobilization in TMEM16A HEK293 cells, counter-screen. calcium response (% of ionomycin), % at 10 µM. AID 652231. TMEM16A/YFP HEK293, Fluo4 calcium mobilization. shares compounds with TMEM16A inh. actives 2% (n = 2,300);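 active = duplicate-averaged calcium signal over 20% of the ionomycin maximum, relative to buffer baseline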;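 note: each well's signal is peak minus trough fluorescence divided by its pre-addition baseline; 0% = buffer wells and 100% = ionomycin wells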
YFP-HEK293 quench: acts in parental YFP-HEK293 cells lacking TMEM16A, counter-screen. shares compounds with TMEM16A inh. iodide YFP quench, ionomycin. YFP ratio F(max-min)/F0 at 10 µM. 2,300 tested, under 10 active;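 active = yellow fluorescent protein signal ratio exceeding the buffer control mean by over 5 SD of those controls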;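 note: ratio is mean of duplicate wells from kinetic YFP trace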
ClC-1 rat inh: blocks the rat ClC-1 voltage-dependent chloride channel | shares compounds with TMEM16A inh | ratio percent, % at 10 µM | 2,300 tested, under 10 active | CHO ClC-1-YFP, iodide influx fluorescence quench; iodide control reads 0, buffer control 100;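 active = duplicate-mean ratio percent above the mean of iodide-only control wells, which defines zero, plus 5 of their SD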;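 note: higher percent means stronger block of ClC-1 iodide influx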
The depositor's hits bear a star.

`CC(C)OC(=O)C(CC(=O)O)NCc1ccccc1` (stereo not given) gave TMEM16A act inactive, MT1-MMP act inh -4, TMEM16A inh inactive, DAGLB inh 2, TMEM16A reconf inactive, TMEM16A Ca cntr inactive, YFP-HEK293 quench -0.97 and ClC-1 rat inh -16.
Screening COc1ccc(NS(=O)(=O)c2ccc3oc4ccccc4c3c2)cn1 returned TMEM16A act inactive, MT1-MMP act inh 13, TMEM16A inh 25*, DAGLB inh -7, TMEM16A reconf inactive, TMEM16A Ca cntr inactive, YFP-HEK293 quench -1.1 and ClC-1 rat inh -4.
Screening Cc1cc(N2CCN(S(=O)(=O)c3ccc(Cl)c(Cl)c3)CC2)c2ccccc2n1 returned TMEM16A act inactive, MT1-MMP act inh 1, TMEM16A inh 100*, DAGLB inh -3, TMEM16A reconf inactive, TMEM16A Ca cntr inactive, YFP-HEK293 quench -0.84 and ClC-1 rat inh -14.
Screening COc1ccccc1NC(=O)N(C)C[C@@H]1OCc2cnnn2CCCC(=O)N([C@H](C)CO)C[C@H]1C returned MT1-MMP act inh 0 and DAGLB inh 4.
`COc1cccc(Nc2nc(NCC3CCCO3)c3ccccc3n2)c1` (stereo not given) gave TMEM16A act inactive, MT1-MMP act inh -2, TMEM16A inh 100*, DAGLB inh 0, TMEM16A reconf 44%*, TMEM16A Ca cntr inactive, YFP-HEK293 quench -1.1 and ClC-1 rat inh -19.
`CCC1(c2ccc(F)cc2)NC(=O)N(CC(=O)N2c3ccccc3CC2C)C1=O` (stereo not given) gave TMEM16A act inactive, MT1-MMP act inh 2 and DAGLB inh -1.
CN1CCN(/C=N/c2c(C#N)cnn2Cc2ccccc2)CC1 was read as TMEM16A act inactive, MT1-MMP act inh -8, TMEM16A inh 25*, DAGLB inh 1, TMEM16A reconf inactive, TMEM16A Ca cntr inactive, YFP-HEK293 quench -1 and ClC-1 rat inh -4.
Screening O=C(CNCc1ccccc1Cl)Nc1ccccc1N1CCCCC1 returned TMEM16A act inactive, MT1-MMP act inh 1, TMEM16A inh 25*, DAGLB inh -5, TMEM16A reconf inactive, TMEM16A Ca cntr inactive, YFP-HEK293 quench -1.1 and ClC-1 rat inh -8.
CC(C)c1ccc(NC(=O)C2CC(=O)N(C3CCCC3)C2)cc1 (stereo not given) was read as TMEM16A act inactive, MT1-MMP act inh -1, TMEM16A inh inactive and DAGLB inh 5.
Screening COc1ccccc1-c1cnc(C(O)c2ccc(Cl)cc2C)[nH]1 (stereo not given) returned MT1-MMP act inh -2.
Screening O=C1c2ccccc2C(=O)N1Cc1nn2c(-c3ccc(Cl)cc3)nnc2s1 returned TMEM16A act inactive, TMEM16A inh 25*, DAGLB inh 0, TMEM16A reconf inactive, TMEM16A Ca cntr inactive, YFP-HEK293 quench -0.96 and ClC-1 rat inh -4.
`O=c1cc(C(F)(F)F)[nH]c2ccc(OC(F)(F)F)cc12` gave TMEM16A act inactive, MT1-MMP act inh 22, TMEM16A inh 100*, TMEM16A reconf 43%*, TMEM16A Ca cntr inactive, YFP-HEK293 quench -0.87 and ClC-1 rat inh -21.
`COc1ccc(CCNc2nc(-c3ccc(O)cc3)cs2)cc1OC` gave TMEM16A act inactive, MT1-MMP act inh 9, TMEM16A inh 100*, DAGLB inh 1, TMEM16A reconf 30%*, TMEM16A Ca cntr inactive, YFP-HEK293 quench -0.96 and ClC-1 rat inh -32.
`Cc1ccc(OCCn2c(=S)[nH]c3ccccc32)c(C(C)C)c1` gave TMEM16A act inactive, MT1-MMP act inh -6, TMEM16A inh 25*, DAGLB inh -4, TMEM16A reconf inactive, TMEM16A Ca cntr inactive, YFP-HEK293 quench -1.4 and ClC-1 rat inh -6.
